We go through one protein from ChEMBL document CHEMBL1649236, “The structure of the dizinc subclass B2 metallo-beta-lactamase CphA reveals that the second inhibitory zinc ion binds in the histidine site” (Antimicrob Agents Chemother, 2009).

Compound in data set [1]: O=C(Cc1cccs1)N[C@@H]1C(=O)N2C(C(=O)O)=C(CSc3ccc([N+](=O)[O-])c(C(=O)O)c3)CS[C@H]12
The data set is described as follows: (§1) Ratio of Kcat to Km for Aeromonas hydrophila metallo-betalactamase CphA expressed in Escherichia coli BL21(DE3) by spectrophotometric analysis in presence of < 0.4 uM zinc ions. In a few lines: (§2)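 Steady-state kinetics (kcat, Km, kcat/Km) at 30°C in 15 mM cacodylate pH 6.5, no added Zn2+ (free [Zn2+] < 0.4 µM), enzyme as the mono-zinc form (one Zn per molecule). Substrates imipenem, nitrocefin and CENTA. N233A mutant from E. coli BL21 (DE3) pLysS Star, purified to homogeneity, mass checked by ESI-MS. Standard errors below 10%.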

Compound in data set [2]: O=C(Cc1cccs1)N[C@@H]1C(=O)N2C(C(=O)O)=C(/C=C/c3ccc([N+](=O)[O-])cc3[N+](=O)[O-])CS[C@H]12
The description is as §1. In a few lines:
as §2

Compound in data set [3]: C[C@@H](O)[C@H]1C(=O)N2C(C(=O)O)=C(SCCNC=N)C[C@H]12
The data set is described as §1. In a few lines: as §2

Compound in data set [4]: O=C(Cc1cccs1)N[C@@H]1C(=O)N2C(C(=O)O)=C(CSc3ccc([N+](=O)[O-])c(C(=O)O)c3)CS[C@H]12
In words: (§3) Activity of Aeromonas hydrophila metallo-betalactamase CphA expressed in Escherichia coli BL21(DE3) by spectrophotometric analysis in presence of < 0.4 uM zinc ions. In a few lines: as §2

Compound in data set [5]: O=C(Cc1cccs1)N[C@@H]1C(=O)N2C(C(=O)O)=C(/C=C/c3ccc([N+](=O)[O-])cc3[N+](=O)[O-])CS[C@H]12
Described as §3. A digest of the protocol: as §2

Compound in data set [6]: C[C@@H](O)[C@H]1C(=O)N2C(C(=O)O)=C(SCCNC=N)C[C@H]12
Described as §3. In a few lines: as §2

B1: Metallo-beta-lactamase type 2 (Aeromonas hydrophila), P26918 (protein)
chain: MMKGWMKCGLAGAVVLMASFWGGSVRAAGMSLTQVSGPVYVVEDNYYVQENSMVYFGAKGVTVVGATWTPDTARELHKLIKRVSRKPVLEVINTNYHTDRAGGNAYWKSIGAKVVSTRQTRDLMKSDWAEIVAFTRKGLPEYPDLPLVLPNVVHDGDFTLQEGKVRAFYAGPAHTPDGIFVYFPDEQVLYGNCILKEKLGNLSFADVKAYPQTLERLKAMKLPIKTVIGGHDSPLHGPELIDHYEALIKAAPQS
For B1, the kcat/Km result in data set [1] was “Not Active”; in data set [2], 6 M⁻¹ s⁻¹; in data set [3] it was 3.5e+06 M⁻¹ s⁻¹. In addition, the results for the Michaelis constant (Km) entry in data set [4], in data set [5] and in data set [6] were “Not Active”, 1300 µM and 340 µM, respectively. The kcat entry in data set [4] was “Not Active”; in data set [5], 0.008 s⁻¹; in data set [6] it was 1200 s⁻¹.

As a reminder, the kcat/Km is the second-order rate constant that governs catalysis at low substrate concentration. A word on the Km: it is the concentration of substrate that gives half-maximal velocity. As a reminder, the kcat is the number of substrate molecules converted per active site and unit of time at saturation.
